LEDGF integ inh – blockers of LEDGF/p75-dependent integrase strand transfer – biochemical, TR-FRET, high throughput, primary screen. HIV-1 integrase (with human LEDGF/p75). TR-FRET IN-LEDGF/p75 DNA integration, Eu/Cy5. inhibition, % at 3.7 µM. 0.64% of 370,000 active. AID 743269, 2014;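 active = inhibition above the screen-wide mean plus 3 SD, cut at about 13% in these data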;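 also: signal is the Cy5 over europium emission ratio at 671 and 618 nm; 0% = plate median of compound wells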
NSD2 HMT inh – NSD2 histone methyltransferase inhibitors, primary screen, biochemical, AlphaScreen, single concentration, set 2. Histone-lysine N-methyltransferase NSD2 (Homo sapiens), O96028. NSD2 peptide methylation, 120 min. inhibition, % at 12.5 µM. 0.54% of 310,000 active. AID 743445, 2014; in the data active = inhibition above about 50%
UHRF1 binding – UHRF1 methylated DNA binding inhibitors, primary screen, counter-screen for MBD2 inhibitor project, biochemical, TR-FRET, human UHRF1, single concentration | inhibition, % at 4.4 µM | 0.75% of 370,000 active | UHRF1 binding to methylated oligo | AID 687016, 2013; in the data active = inhibition above about 21%;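 also: UHRF1 SRA domain binding a hemimethylated CpG hairpin DNA probe; 0% = median of test compound wells and 100% = reference inhibitor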
MBD2 inh – inhibitors of MBD2 binding to methylated DNA, primary screen, biochemical, TR-FRET, DNA-binding domain, human. MBD2 binding to methylated oligonucleotide. inhibition, % at 4.4 µM. 0.31% of 370,000 active. AID 686964, 2013; in the data active = inhibition above about 13%
CASP6 VEID inh – human caspase-6 inhibitors, primary screen, biochemical, VEID-R110 fluorescence, single point, set 2; purified caspase-6, Z-VEID-R110 cleavage fluorescence; P55212; 0.53% of 350,000 active; AID 686996, 2013; inhibition, % at 12.5 µM;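 active = mean inhibition across replicates at least about 35%, with every replicate also reaching that limit, limit read from the data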;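 also: 0% = median of neutral control wells and 100% = no fluorescence left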
Target sequence (P55212 24-179 limits assumed): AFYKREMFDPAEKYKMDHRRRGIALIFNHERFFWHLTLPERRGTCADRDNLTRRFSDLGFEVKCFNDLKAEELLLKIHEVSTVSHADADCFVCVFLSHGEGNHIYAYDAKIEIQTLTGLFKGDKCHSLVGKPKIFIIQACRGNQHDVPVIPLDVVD
Target sequence (P55212 194-293 limits assumed): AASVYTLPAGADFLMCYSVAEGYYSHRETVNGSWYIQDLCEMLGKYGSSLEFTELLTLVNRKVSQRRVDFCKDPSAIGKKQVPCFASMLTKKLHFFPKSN
TDP2 inh – human TDP2 enzyme inhibitors, primary screen, biochemical, epi absorbance, recombinant enzyme. T5PNP hydrolysis, p-nitrophenol absorbance 415 nm. inhibition, % at 12.8 µM. 0.34% of 370,000 active;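 active = inhibition above the mean of all tested compounds plus 3 SD, set per campaign, cut at about 25% in these data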;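 also: 0% = DMSO with enzyme and 100% = buffer with substrate but no TDP2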
Target sequence (O95551 whole entry, looked up): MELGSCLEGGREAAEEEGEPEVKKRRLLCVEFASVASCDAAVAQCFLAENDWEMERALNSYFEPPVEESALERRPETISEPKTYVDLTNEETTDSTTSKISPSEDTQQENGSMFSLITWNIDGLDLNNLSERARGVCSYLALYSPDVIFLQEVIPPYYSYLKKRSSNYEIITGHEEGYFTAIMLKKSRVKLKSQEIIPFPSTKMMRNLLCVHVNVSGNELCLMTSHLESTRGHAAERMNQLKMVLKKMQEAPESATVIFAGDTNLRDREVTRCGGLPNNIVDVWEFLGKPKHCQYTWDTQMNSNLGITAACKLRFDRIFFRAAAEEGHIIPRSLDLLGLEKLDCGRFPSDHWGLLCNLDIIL
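System: recombinant human TDP2 / Amount: 120 nM TDP2 per well / Also added: 5 mM T5PNP chromogenic substrate / Doses: 12.8 µM single point, 1% DMSO / Incubation: 2 h at 37 °C / Detection: p-Nitrophenol epi absorbance / Evaluation: % inhibition relative to enzyme-containing and enzyme-free wells / Repeats: singlicate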
The depositor's hits bear a star; · = no result given. Shown are actives, neighbours in structure and some others; about 1.8% of the full set was active somewhere.

SMILES | LEDGF integ inh | NSD2 HMT inh | UHRF1 binding | MBD2 inh | CASP6 VEID inh | TDP2 inh
O=C(C1CCOCC1)N1C[C@@H]2[C@H](c3ccccc31)[C@H](CO)N2C(=O)c1ccccc1 | · | · | · | · | -5 | ·
Nn1c(SCC(=O)N2CCCCC2)nnc1-c1ccncc1 | -3 | 3 | -2 | -8 | · | -6
C[C@H]1CN([C@@H](C)CO)C(=O)c2cccc(NC(=O)CCCCCC(=O)Nc3ccccc3N)c2O[C@H]1CN(C)C | · | · | · | · | -1 | ·
CCOC(=O)c1c(C)[nH]c(C(=O)N(C)CC(=O)Nc2ccc(OC)cc2)c1C | -5 | -2 | 21* | 0 | 0 | -4
O=C(CSc1ccsc1[N+](=O)[O-])Nc1cccc(F)c1 | 4 | 5 | 4 | 5 | 41* | 12
CO[C@@H]1CN(C)C(=O)c2ccc(NC(=O)C3CC3)cc2OC[C@@H](C)N(C)C[C@H]1C | · | · | · | · | 99* | ·
CCC(C(=O)NCC1CCCO1)N(C(=O)CNS(=O)(=O)c1ccccc1)c1ccc(F)cc1 (stereo not drawn) | 89* | -2 | 11 | 8 | 0 | -1
CCC(C)NS(=O)(=O)c1ccc(OCC(=O)NCc2ccco2)cc1 (stereo not drawn) | 2 | 6 | 25* | -1 | · | 11
COC(=O)C(=O)C1CCc2c(Cl)cc(OC)c(OC)c2C1=O (stereo not drawn) | 4 | · | 3 | -4 | 79* | 4
CC(=O)c1ccc(OCc2cn(CC(=O)c3ccc(O)cc3)nn2)cc1 | 4 | · | 21* | 4 | 3 | 2
COC(=O)c1ccc2nc(C(C)(C)C)c(Cc3ccc(OC)cc3C)n2c1 | -1 | · | 22* | 9 | -1 | 7
CCN(CC(=O)Nc1c(F)cccc1F)C(=O)c1ccc2ccccc2n1 | -4 | -1 | 4 | -1 | 3 | 7
Cc1ccccc1OC1(C)CCN(Cc2ccc(-c3ccccn3)cc2)C1 (stereo not drawn) | -2 | 1 | 5 | 1 | 84* | 10
COc1ccc2c3c(n(C)c2c1)[C@@H](CO)N(CC1CCCCC1)CC31CCN(C(C)=O)CC1 | · | · | · | · | 0 | ·
COc1ccc(NC(=O)C2CCN(c3ncnc4c3nc3n4CCCCC3)CC2)c(OC)c1 | 0 | -2 | 0 | -4 | -1 | -1
COc1ccc(/C=C2\SC(=O)N(CC(=O)Nc3ccc(O)cc3)C2=O)cc1OC | -9 | 1 | 1 | -1 | 0 | -10
Cc1ccc(NC(=O)CCS(=O)(=O)c2cc3[nH]c(=O)c(=O)[nH]c3cc2C)cc1 | 0 | 5 | 0 | -6 | 37* | 10
N#CC(C#N)=c1ccc2c(c1)N1C3=C(CCCC3)CC3CCCCC31N=2 (stereo not drawn) | -2 | 55* | -1 | -3 | · | -3
Cc1noc(C)c1S(=O)(=O)N(C)C[C@H]1Oc2ccc(NC(=O)Nc3cccc4ccccc34)cc2CC(=O)N([C@H](C)CO)C[C@@H]1C | · | · | · | · | -2 | ·
COc1ccc(CN(C)C[C@H]2Oc3ccc(NC(=O)Cn4cnnn4)cc3C(=O)N([C@@H](C)CO)C[C@@H]2C)cc1 | · | · | · | · | 1 | ·
C[C@H](CO)N1C[C@H](C)[C@@H](CN(C)S(=O)(=O)c2ccc(Cl)cc2)Oc2ccc(NC(=O)c3ccncc3)cc2CC1=O | · | · | · | · | -2 | ·
CCC1(c2ccccc2)CN(C)C1=O (stereo not drawn) | 2 | 0 | 5 | 6 | · | -8
CCCN1[C@@H]2c3ccc(-c4cccnc4)c(=O)n3C[C@@H]2[C@@H](CO)[C@@H]1C(=O)NC1CCCC1 | · | · | · | · | 1 | ·
CC(C)NC(=O)N1CC2(C1)[C@H](c1ccccc1)[C@H](CO)N2CCC(F)(F)F | · | · | · | · | 0 | ·
Cc1ccc(S(=O)(=O)N(CC(=O)Nc2ccccc2C(=O)O)c2ccccc2C)cc1 | -1 | -7 | 2 | 0 | 2 | 9
SMILES | LEDGF integ inh | NSD2 HMT inh | UHRF1 binding | MBD2 inh | CASP6 VEID inh | TDP2 inh
O=C1N(Cc2ccccc2)Cc2ccccc2[C@H]2OC(c3ccc(OCCCO)cc3)=N[C@@]12CCS(=O)(=O)c1ccccc1 | · | · | · | · | 0 | ·
Cc1onc(NC(=O)NC(=O)c2c(F)cccc2Cl)c1Br | 2 | -2 | 4 | 0 | 76* | 14
COc1ccc(N2CCN(S(=O)(=O)c3cccc4cccnc34)CC2)cc1 | 4 | · | -1 | 0 | 4 | -2
O=C(C[C@@H]1CC[C@H]2[C@@H](COC[C@@H](O)CN2C(=O)c2ccccc2F)O1)N1CCN(c2ccccc2)CC1 | · | · | · | · | 2 | ·
Cc1ccc(NC(=O)CN(C)c2ccc(S(=O)(=O)N3CCCC3)cn2)cc1 | -4 | 2 | 2 | -1 | 3 | 0
CCN1CCN(C(=S)Nc2cccc([N+](=O)[O-])c2)CC1 | -1 | 9 | -2 | -5 | -4 | -3
O=C(Nc1ccc(F)c(Cl)c1)Nc1csc2ccccc12 | -2 | -3 | 5 | 4 | 2 | -6
O=C(N[C@H]1CC[C@H](CCNS(=O)(=O)c2ccc(Cl)cc2)O[C@@H]1CO)c1cccc(F)c1 | 5 | · | 23* | 12 | -1 | -13
COc1ccc(NC(=O)N2CC(=O)N3[C@H](CO)[C@H](c4ccc(C#CCC5CCCC5)cc4)[C@H]3C2)cc1 | · | · | · | · | 1 | ·
CC(=O)N(C1=C(N)C(=O)c2ccccc2C1=O)C(C)C | 3 | 81* | -6 | -13 | 12 | 8
CCOc1cc(CNc2ccc(N(C)C)cc2)cc(Br)c1OCC(=O)NC(C)(C)C | -3 | 6 | 3 | -1 | · | -4
COCC#Cc1ccc2c(c1)O[C@@H](CN(C)C(=O)C1CC1)[C@H](C)CN([C@H](C)CO)S2(=O)=O | · | · | · | · | 3 | ·
O=C(COC(=O)/C=C/c1ccco1)NCc1ccco1 | 5 | 5 | 20 | 8 | 60* | 7
COc1ccc(CNC(=O)CSc2nc3ccccc3n2C(C)=O)cc1 | 5 | -5 | 24* | 7 | 2 | -13
O=C(Nc1ccccc1F)c1coc(=O)c(Br)c1 | 2 | 2 | 2 | 1 | 74* | 14
C=CCNC(=O)[C@H]1[C@@H]2C(=O)O[C@@H](c3ccccc3)[C@@H](c3ccccc3)N2[C@@H](c2ccc(O)cc2)[C@]12C(=O)N(C(=O)OCCOC)c1ccc(C#CC3(O)CCCCCC3)cc12 | · | · | · | · | -1 | ·
CSc1ccc(/C=C2\C(=N)N3N=C(CC(=O)N4CCOCC4)SC3=NC2=O)cc1 | 3 | 8 | 0 | -4 | -1 | 9

Compound activity as filed in PubChem.
